Laboratory results from ChEMBL document CHEMBL1152541, “Staurosporine tethered peptide ligands that target cAMP-dependent protein kinase (PKA): optimization and selectivity profiling” (Bioorg Med Chem, 2009).
Each block holds one compound with its values, some of them ahead of it. *1 amine or outer side, *2 acyl side, *3 side chain or, on linkers, in order; H or OH if unused. Where a SMILES comes first, the peptide text is derived from it. Bridges are numbered along the chain shown (N, C = ends). [ ]: non-standard residue; d: D form. The star is where a group is joined. Staurosporine = CO[C@@H]1[C@H](N(C)*)C[C@H]2O[C@]1(C)n1c3ccccc3c3c4c(c5c6ccccc6n2c5c31)C(=O)NC4; Suc = O=C(CCC(=O)[*:2])[*:1]; Dap = NC[C@H](N)C(=O)O; βAla = NCCC(=O)O

Assays:
[1] = molecular target: Macrophage colony-stimulating factor 1 receptor (Homo sapiens) (UniProt P07333); assay: Binding affinity to human CSF1R at 500 nM by cell-based competition binding assay relative to control in presence of DTT
In short: (§1)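 Commercial (Ambit) competitive kinase-binding panel of 90 kinases measured the binding profile. Run under reducing conditions of 7.5 mM DTT. Binding is expressed relative to control.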

[2] = molecular target: Serine/threonine-protein kinase pim-2 (Homo sapiens) (UniProt Q9P1W9); assay: Binding affinity to human PIM2 at 500 nM by cell-based competition binding assay relative to control in presence of DTT
[3] = molecular target: T1, NUAK family SNF1-like kinase 2 (Homo sapiens) (UniProt Q9H093); assay: Binding affinity to human SNARK at 500 nM by cell-based competition binding assay relative to control in presence of DTT
T1 sequence (whole entry): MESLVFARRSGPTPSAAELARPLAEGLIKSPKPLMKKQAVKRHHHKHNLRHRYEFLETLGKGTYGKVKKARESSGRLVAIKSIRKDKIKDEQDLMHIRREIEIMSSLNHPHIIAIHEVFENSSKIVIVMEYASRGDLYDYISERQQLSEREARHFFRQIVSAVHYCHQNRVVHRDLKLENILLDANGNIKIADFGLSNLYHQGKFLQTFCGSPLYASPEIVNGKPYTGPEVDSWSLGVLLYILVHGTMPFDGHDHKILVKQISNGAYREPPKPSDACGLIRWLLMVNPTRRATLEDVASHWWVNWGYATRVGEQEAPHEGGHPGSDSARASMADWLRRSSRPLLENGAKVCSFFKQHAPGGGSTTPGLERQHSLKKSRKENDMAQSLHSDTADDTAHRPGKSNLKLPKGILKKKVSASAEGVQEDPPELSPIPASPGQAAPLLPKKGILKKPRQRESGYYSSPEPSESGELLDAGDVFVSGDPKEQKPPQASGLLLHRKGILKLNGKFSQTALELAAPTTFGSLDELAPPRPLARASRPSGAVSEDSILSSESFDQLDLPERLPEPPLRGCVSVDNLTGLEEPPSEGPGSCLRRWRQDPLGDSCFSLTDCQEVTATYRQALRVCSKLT

[4] = molecular target: Aurora kinase B (Homo sapiens) (UniProt Q96GD4); assay: Binding affinity to human aurora kinase B at 500 nM by cell-based competition binding assay relative to control in presence of DTT
[5] = molecular target: Cyclin-dependent kinase 2 (Homo sapiens) (UniProt P24941); assay: Ratio of compound to staurosporine binding affinity to human CDK2 in presence of DTT
[6] = system: Mast/stem cell growth factor receptor Kit (Homo sapiens), P10721 [V559D,T670I]; assay: Binding affinity to human KIT V559D,T670I mutant at 500 nM by cell-based competition binding assay relative to control in presence of DTT
In short: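 Competition binding screen (Ambit) across a panel of 90 kinases, scoring test ligand displacement of each kinase's binding relative to control. The screen ran under reducing conditions with 7.5 mM DTT.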

[7] = molecular target: Phosphatidylinositol 4,5-bisphosphate 3-kinase catalytic subunit gamma isoform (Homo sapiens) (UniProt P48736); assay: Binding affinity to human PIK3Cgamma at 200 nM by cell-based competition binding assay relative to control in presence of DTT
[8] = molecular target: Serine/threonine-protein kinase pim-1 (Homo sapiens) (UniProt P11309); assay: Binding affinity to human PIM1 at 200 nM by cell-based competition binding assay relative to control in presence of DTT
[9] = molecular target: T2, Activin receptor type-1B (Homo sapiens) (UniProt P36896); assay: Binding affinity to human ACVR1B at 200 nM by cell-based competition binding assay relative to control in presence of DTT
T2 sequence (whole entry): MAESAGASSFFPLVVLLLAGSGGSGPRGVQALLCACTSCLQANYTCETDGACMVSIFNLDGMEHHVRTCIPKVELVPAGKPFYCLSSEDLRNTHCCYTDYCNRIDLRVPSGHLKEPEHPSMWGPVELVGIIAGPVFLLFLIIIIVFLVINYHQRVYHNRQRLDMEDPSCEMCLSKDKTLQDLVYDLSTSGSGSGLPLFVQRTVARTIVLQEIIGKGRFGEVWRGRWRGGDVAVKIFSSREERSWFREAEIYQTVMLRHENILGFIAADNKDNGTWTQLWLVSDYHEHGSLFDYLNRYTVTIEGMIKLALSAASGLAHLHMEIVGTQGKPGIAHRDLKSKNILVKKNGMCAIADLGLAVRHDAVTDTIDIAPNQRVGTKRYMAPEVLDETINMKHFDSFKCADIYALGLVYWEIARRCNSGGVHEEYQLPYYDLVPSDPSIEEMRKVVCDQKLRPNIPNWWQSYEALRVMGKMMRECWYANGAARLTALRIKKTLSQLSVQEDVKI
In short: (§2)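 Kinase binding profiling ran on a commercial (Ambit) competitive binding screen against a panel of 90 kinases. The screen used reducing conditions with 7.5 mM DTT. To withstand the DTT, the bivalent ligand was tested as its amide isostere, with the disulfide replaced. A staurosporine derivative carrying a 3 β-alanine linker was run as the reference compound.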

[10] = molecular target: Cyclin-dependent kinase 2 (Homo sapiens) (UniProt P24941); assay: Binding affinity to human CDK2 at 200 nM by cell-based competition binding assay relative to control in presence of DTT; in short: as §2
[11] = molecular target: Serine/threonine-protein kinase pim-3 (Homo sapiens) (UniProt Q86V86); assay: Binding affinity to human PIM3 at 200 nM by cell-based competition binding assay relative to control in presence of DTT
[12] = molecular target: Serine/threonine-protein kinase PLK1 (Homo sapiens) (UniProt P53350); assay: Binding affinity to human PLK1 at 200 nM by cell-based competition binding assay relative to control in presence of DTT
[13] = molecular target: Casein kinase I isoform delta (Homo sapiens) (UniProt P48730); assay: Binding affinity to human CSNK1D at 50 nM by cell-based competition binding assay relative to control in presence of DTT; in short: as §1
[14] = molecular target: Mitogen-activated protein kinase 11 (Homo sapiens) (UniProt Q15759); assay: Binding affinity to human p38beta at 50 nM by cell-based competition binding assay relative to control in presence of DTT
[15] = molecular target: T1, NUAK family SNF1-like kinase 2 (Homo sapiens); assay: Binding affinity to human SNARK at 50 nM by cell-based competition binding assay relative to control in presence of DTT
[16] = molecular target: Fibroblast growth factor receptor 3 (Homo sapiens) (UniProt P22607); assay: Binding affinity to human FGFR3 at 50 nM by cell-based competition binding assay relative to control in presence of DTT; in short: as §1

- Activity [1]: 22%
- Activity [2]: 100%
- Activity [3]: 3.2%
- Activity [4]: 0%
- Selectivity ratio [5]: 50
- Activity [6]: 4.8%
SMILES: CO[C@@H]1[C@H](N(C)C(=O)CCC(=O)NCCC(=O)NCCC(=O)NCCC(N)=O)C[C@H]2O[C@]1(C)n1c3ccccc3c3c4c(c5c6ccccc6n2c5c31)C(=O)NC4

- Activity [7]: 100%
- Activity [8]: 53%
- Activity [9]: 95%
- Activity [10]: 100%
- Activity [11]: 26%
- Activity [12]: 95%
SMILES: CO[C@@H]1[C@H](N(C)C(=O)CCC(=O)NCCC(=O)NCCC(=O)NCCC(=O)NCCC(=O)NCCC(=O)NCCC(=O)NCCC(=O)N[C@H]2CSSC[C@@H](C(=O)NCC(N)=O)NC(=O)CNC(=O)[C@H](Cc3ccccc3)NC(=O)[C@H](C(C)C)NC(=O)[C@H](CCCNC(=N)N)NC(=O)[C@H](Cc3ccccc3)NC(=O)[C@H](C(C)C)NC2=O)C[C@H]2O[C@]1(C)n1c3ccccc3c3c4c(c5c6ccccc6n2c5c31)C(=O)NC4 ({Staurosporine-Suc-βAla-βAla-βAla-βAla-βAla-βAla-βAla}-CVFRVFGCG-NH2; disulfide 1-8)

- Activity [13]: 100%
- Activity [14]: 100%
- Activity [15]: 1.8%
- Activity [16]: 100%
SMILES: CO[C@@H]1[C@H](N(C)C(=O)CCC(=O)NCCC(=O)NCCC(=O)NCCC(=O)NCCC(=O)NCCC(=O)NCCC(=O)NCCC(=O)N[C@H]2CNC(=O)C[C@@H](C(N)=O)NC(=O)CNC(=O)[C@H](Cc3ccccc3)NC(=O)[C@H](C(C)C)NC(=O)[C@H](CCCNC(=N)N)NC(=O)[C@H](Cc3ccccc3)NC(=O)[C@H](C(C)C)NC2=O)C[C@H]2O[C@]1(C)n1c3ccccc3c3c4c(c5c6ccccc6n2c5c31)C(=O)NC4 ({Staurosporine-Suc-βAla-βAla-βAla-βAla-βAla-βAla-βAla}-[Dap]VFRVFGD-NH2; lactam 1-8)
